{"data": "Assay results from different studies", "matrix": "plasma", "note": "Each line is one published result; the experiments were not run side by side."}
{"Structure (SMILES)": "COCCOC(=O)C1=C(C)NC(C)=C(C(=O)OC(C)C)C1c1cccc([N+](=O)[O-])c1 (stereo not shown)", "species": "male Sprague-Dawley rat", "route": "oral", "dose": "12 mg/kg", "Tmax [h]": 0.33}
{"Structure (SMILES)": "N#Cc1[nH]nnc1-c1cc(Cl)cc(/C=C/c2cccc(C(F)(F)F)c2)c1", "species": "male Sprague-Dawley rat", "route": "oral", "dose": "10 mg/kg", "Tmax [h]": 5.3}
{"Structure (SMILES)": "C=CC(=O)N1CC2CC(n3nc(-c4ccc(C(=O)Nc5ccccn5)cc4)c4c(N)ncnc43)CC2C1 (stereo not shown)", "species": "male Wistar rat", "route": "oral", "dose": "3 mg/kg", "Tmax [h]": 0.25}
{"Structure (SMILES)": "Cc1cc(Nc2ccc(C(F)(F)F)nc2)n2nc(C(C)(F)F)nc2n1", "species": "rat", "route": "oral", "dose": "200 mg/kg", "Tmax [h]": 12}
{"Structure (SMILES)": "CCc1cc(C(=O)NC)c2nccc(N3CCc4c(cc(Cn5ccnc5)cc4-c4cn(C)nc4C(F)(F)F)C3=O)c2c1", "species": "male Sprague-Dawley rat", "route": "oral", "dose": "50 mg/kg", "Tmax [h]": 1.7}
{"Structure (SMILES)": "COc1nc(-c2cc(C)c(N[C@@H](C)c3cc(F)cc(F)c3)nn2)ccc1-n1cnc(C)c1", "species": "male Sprague-Dawley rat", "route": "intravenous", "dose": "1 mg/kg", "setting": "single dose", "Tmax [h]": 0.083}
{"Structure (SMILES)": "CCc1cc(OC)c2nccc(N3CCc4c(cc(Cn5ccnc5)cc4-c4cn(C)nc4C(F)(F)F)C3=O)c2c1", "species": "male Sprague-Dawley rat", "route": "oral", "dose": "50 mg/kg", "Tmax [h]": 1.7}
{"Structure (SMILES)": "COc1ccc2c(Cc3ccccc3F)c3n(c(=O)c2c1OC)CCc1cc2c(cc1-3)OCO2", "species": "rat", "route": "oral", "dose": "5 mg/kg", "Tmax [h]": 2.66}
{"Structure (SMILES)": "Cc1c(-c2ccccc2)cccc1N1C(=O)c2cc(CN[C@H](C(=O)O)C(C)O)c(OCc3cccc(C#N)c3)cc2C1=O (stereo partly shown)", "species": "Sprague-Dawley rat", "route": "intravenous", "dose": "5 mg/kg", "Tmax [h]": 0.08}
{"Structure (SMILES)": "N#Cc1ccc(Nc2nc(N)cc(Oc3c(F)cc(-c4ccc(C#N)cc4)cc3F)n2)cc1", "species": "Sprague-Dawley rat", "route": "oral", "dose": "5 mg/kg", "Tmax [h]": 4}
{"Structure (SMILES)": "C[C@H](Nc1ncnc2[nH]cnc12)c1cc2cccc(Cl)c2c(=O)n1-c1ccccc1", "species": "male Wistar rat", "route": "oral", "dose": "25 mg/kg", "setting": "single dose", "Tmax [h]": 2}
{"Structure (SMILES)": "COc1cc(/C=C/C(=O)CC(=O)/C=C/c2ccc(O)c(OC)c2)ccc1O", "species": "male Sprague-Dawley rat", "route": "oral", "dose": "100 mg/kg", "Tmax [h]": 0.167}
{"Structure (SMILES)": "CNC(=O)c1c(C)oc2cc(Oc3ncnc4cc(OC)c(OC)cc34)ccc12", "species": "Sprague-Dawley rat", "route": "oral", "dose": "1 mg/kg", "setting": "single dose", "Tmax [h]": 4.25}
{"Structure (SMILES)": "O=C(Nc1cc(F)c(F)c(F)c1)c1ccc(F)c(S(=O)(=O)NCc2cccc(B(O)O)c2)c1", "species": "male Sprague-Dawley rat", "route": "oral", "dose": "20 mg/kg", "Tmax [h]": 0.38}
{"Structure (SMILES)": "CCc1nc(C(N)=O)c(Nc2ccc(N3CCC(N4CCN(C)CC4)CC3)c(OC)c2)nc1NC1CCOCC1", "species": "male Sprague-Dawley rat", "route": "oral", "dose": "10 mg/kg", "Tmax [h]": 11}
{"Structure (SMILES)": "N#Cc1[nH]nnc1-c1cccc(OCc2cc(C(F)(F)F)ccc2C(F)(F)F)c1", "species": "male Sprague-Dawley rat", "route": "oral", "dose": "10 mg/kg", "Tmax [h]": 1.3}
